The values below come from ChEMBL document CHEMBL4014306, “Pyrazolopyrimidines as Potent Stimulators for Transient Receptor Potential Canonical 3/6/7 Channels” (J Med Chem, 2017).

Each structure is given as a SMILES string. pEC50, pIC50: −log10 of the molar value.

Holding throughout (assay type): cell-based
Data set [1] addresses T1, Short transient receptor potential channel 6 (Mus musculus, UniProt Q61143).
T1 sequence (Q61143 whole entry): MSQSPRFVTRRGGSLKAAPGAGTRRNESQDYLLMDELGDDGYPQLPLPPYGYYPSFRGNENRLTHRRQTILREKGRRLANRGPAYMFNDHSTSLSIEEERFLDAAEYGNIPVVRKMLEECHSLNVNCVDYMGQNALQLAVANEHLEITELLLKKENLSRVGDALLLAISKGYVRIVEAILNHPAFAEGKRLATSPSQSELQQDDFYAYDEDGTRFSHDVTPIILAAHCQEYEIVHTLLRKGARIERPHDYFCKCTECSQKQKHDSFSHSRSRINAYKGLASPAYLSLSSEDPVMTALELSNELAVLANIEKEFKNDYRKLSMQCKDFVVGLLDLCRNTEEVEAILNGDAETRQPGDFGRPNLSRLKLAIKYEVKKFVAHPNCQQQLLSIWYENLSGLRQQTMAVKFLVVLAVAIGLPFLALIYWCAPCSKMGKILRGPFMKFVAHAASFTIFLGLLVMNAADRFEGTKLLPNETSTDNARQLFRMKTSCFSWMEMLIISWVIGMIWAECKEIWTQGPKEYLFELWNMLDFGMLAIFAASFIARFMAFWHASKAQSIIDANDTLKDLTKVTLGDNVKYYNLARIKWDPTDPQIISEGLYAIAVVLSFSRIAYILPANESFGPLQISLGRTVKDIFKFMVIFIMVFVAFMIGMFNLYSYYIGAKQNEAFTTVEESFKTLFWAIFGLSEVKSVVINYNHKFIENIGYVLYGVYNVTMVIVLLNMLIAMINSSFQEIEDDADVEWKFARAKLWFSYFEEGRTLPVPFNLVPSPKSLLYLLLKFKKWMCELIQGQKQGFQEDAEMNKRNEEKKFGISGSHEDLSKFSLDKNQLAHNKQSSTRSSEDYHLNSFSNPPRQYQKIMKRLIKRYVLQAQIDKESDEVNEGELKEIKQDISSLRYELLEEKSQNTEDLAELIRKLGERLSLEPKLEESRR
The data set is described as follows: Agonist activity at mouse TRPC6 expressed in HEK293 cells co-expressing Gq11-PLCbeta fused M5 receptor assessed as increase in intracellular calcium level measured for 2.5 mins by Fluo-8-AM dye-based fluorescence assay. As to conditions: for pEC50: read-out: EC50; call rule not given here. On the technique in general: Calcium assays in cells follow changes in intracellular calcium, usually with a dye or a luminescent sensor.

Data set [2] deals with T2, Short transient receptor potential channel 4 (Mus musculus, UniProt Q9QUQ5).
T2 sequence (Q9QUQ5 whole entry): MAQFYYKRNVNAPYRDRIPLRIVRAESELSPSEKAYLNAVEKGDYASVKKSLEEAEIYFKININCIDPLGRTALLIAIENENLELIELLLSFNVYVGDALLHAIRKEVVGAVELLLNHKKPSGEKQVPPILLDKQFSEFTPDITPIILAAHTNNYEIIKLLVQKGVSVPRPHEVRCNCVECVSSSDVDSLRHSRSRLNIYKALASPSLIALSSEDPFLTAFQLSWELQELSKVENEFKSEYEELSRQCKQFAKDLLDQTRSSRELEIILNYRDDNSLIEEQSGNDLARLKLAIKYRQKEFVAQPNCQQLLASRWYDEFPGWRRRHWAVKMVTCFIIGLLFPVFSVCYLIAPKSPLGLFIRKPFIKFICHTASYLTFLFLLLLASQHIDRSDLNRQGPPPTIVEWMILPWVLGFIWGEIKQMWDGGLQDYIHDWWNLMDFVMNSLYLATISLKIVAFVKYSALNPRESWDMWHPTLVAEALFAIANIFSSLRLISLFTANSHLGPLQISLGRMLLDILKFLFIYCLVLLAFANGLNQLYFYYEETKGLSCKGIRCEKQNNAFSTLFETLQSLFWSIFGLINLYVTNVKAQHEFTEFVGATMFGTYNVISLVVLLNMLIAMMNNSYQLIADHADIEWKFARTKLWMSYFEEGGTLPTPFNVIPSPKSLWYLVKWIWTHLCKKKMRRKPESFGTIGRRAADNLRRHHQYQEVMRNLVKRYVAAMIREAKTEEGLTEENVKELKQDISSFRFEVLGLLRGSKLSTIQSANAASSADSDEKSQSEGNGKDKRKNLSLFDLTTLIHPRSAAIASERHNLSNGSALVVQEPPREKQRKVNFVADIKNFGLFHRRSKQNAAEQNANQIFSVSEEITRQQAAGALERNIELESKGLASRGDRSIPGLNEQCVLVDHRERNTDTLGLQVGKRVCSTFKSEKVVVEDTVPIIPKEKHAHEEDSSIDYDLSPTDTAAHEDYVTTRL
The data set is described as follows: Antagonist activity at mouse TRPC4beta expressed in HEK293 cells co-expressing MOR decrease in DAMGO-evoked intracellular calcium level by Fluo-8-AM dye-based fluorescence assay. The settings on record: for pIC50: read-out: IC50. In outline: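 MOR/TRPC4β HEK293 cells loaded with Ca2+ dye. Compound given before 1 μM DAMGO. IC50 estimated from one experiment in triplicate.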

The next data set relates to HEK293. The data set is described as follows: Induction of intracellular calcium level in HEK293 cells at 100 uM measured for 2.5 mins by Fluo-4-AM dye based FLIPR assay. The settings on record: human, hek293, 2.5 min.

With `CCOC(=O)N1CCC(c2cc(O)n3nc(C)c(-c4ccc([N+](=O)[O-])cc4)c3n2)CC1`, the pEC50 (as a rule, −log10 of the EC50, conventionally taken in molar units) in data set [1] is 5.70. For the same molecule, the IC50 entry in data set [2] is “Not Active”.
As to `Cc1nn2c(O)cc(C3CCN(C(=O)C(C)(C)C)CC3)nc2c1-c1ccc(F)cc1`, the EC50 entry in data set [1] was “Not Active”. In addition, in data set [2], the IC50 result is reported as “Not Active”.
Turning to `COc1ccc(S(=O)(=O)N2CCC(C)(c3cc(O)n4nc(C)c(-c5ccc(F)cc5)c4n3)CC2)cc1`, in data set [1], the EC50 result is “Not Active”. For the same molecule, the IC50 result in data set [2] is on record as “Not Active”.
As for `C[N+](C)(C)CCOC(N)=O.[Cl-]` [CARBACHOL], the Activity result with HEK293 is on record as “Toxic”.
As to `CCC(=O)N1CCC(C)(c2cc(O)n3nc(C)c(-c4ccc(F)cc4)c3n2)CC1`, the EC50 entry in data set [1] is recorded as “Not Active”. Besides, the IC50 result in data set [2] is “Not Active”.
Turning to `Cc1nn2c(O)cc(C3CCN(C(=O)OC(C)(C)C)CC3)nc2c1-c1ccc(Cl)cc1`, the EC50 entry in data set [1] was “Not Active”. Further, in data set [2], the IC50 entry was “Not Active”.
Consider `CCC(=O)N1CCC(c2cc(O)n3nc(C)c(-c4ccc(F)cc4)c3n2)CC1`, for which the pEC50 in data set [1] was 4.54. The pIC50 (commonly −log10 of the IC50, conventionally taken in molar units) in data set [2] is 4.46.
As for `Cc1nn2c(O)cc(C3(C)CCN(C(=O)OC(C)(C)C)CC3)nc2c1-c1ccc(F)cc1`, the EC50 result in data set [1] is listed as “Not Active”. In addition, in data set [2], the IC50 entry is “Not Active”.
Regarding `CCOC(=O)N1CCC(C)(c2cc(O)n3nc(C)c(-c4ccc([N+](=O)[O-])cc4)c3n2)CC1`, in data set [1], the pEC50 was 5.10. For the same molecule, the IC50 result in data set [2] was “Not Active”.
On to `COc1ccc(CC(=O)N2CCC(C)(c3cc(O)n4nc(C)c(-c5ccc([N+](=O)[O-])cc5)c4n3)CC2)cc1OC`, for which the EC50 result in data set [1] is reported as “Not Active”. Further, in data set [2], the IC50 result is listed as “Not Active”.
On to `Cc1nn2c(O)cc(C3(C)CCN(S(=O)(=O)c4c(F)cccc4F)CC3)nc2c1-c1ccc([N+](=O)[O-])cc1`, for which the EC50 result in data set [1] is on record as “Not Active”. Moreover, the IC50 result in data set [2] is on record as “Not Active”.
As to `Cc1nn2c(O)cc(C3CCN(C(=O)c4ccc(Br)nc4)CC3)nc2c1-c1ccc(F)cc1`, the pEC50 in data set [1] is 4.91. For the same molecule, the pIC50 in data set [2] was 5.00.
As for `Cc1nn2c(O)cc(C3(C)CCN(C(=O)C(C)(C)C)CC3)nc2c1-c1ccc(F)cc1`, the EC50 entry in data set [1] is recorded as “Not Active”. Also, in data set [2], the IC50 result is “Not Active”.
